Test results: ChEMBL document CHEMBL1133688, “Hunting the emesis and efficacy targets of PDE4 inhibitors: identification of the photoaffinity probe 8-(3-azidophenyl)-6- [(4-iodo-1H-1-imidazolyl)methyl]quinoline (APIIMQ)” (J Med Chem, 2000)

species on record: Cavia porcellus; assay: Bronchoconstriction effect in ovalbumin-induced guinea pig model; format: functional

SMILES	ED50
[N-]=[N+]=Nc1cccc(-c2cc(Cn3cnc(I)c3)cc3cccnc23)c1	0.3 mg/kg

species on record: Homo sapiens; assay: Inhibition of LPS-induced TNF-alpha secretion in human whole blood; format: functional

SMILES	IC50
[N-]=[N+]=Nc1cccc(-c2cc(Cn3cnc(I)c3)cc3cccnc23)c1	2000 nM

target: 3',5'-cyclic-AMP phosphodiesterase 4A (Homo sapiens, UniProt P27815); assay: Inhibition of recombinant human PDE4A expressed in Sf9 cells
Sequence (P27815 whole entry): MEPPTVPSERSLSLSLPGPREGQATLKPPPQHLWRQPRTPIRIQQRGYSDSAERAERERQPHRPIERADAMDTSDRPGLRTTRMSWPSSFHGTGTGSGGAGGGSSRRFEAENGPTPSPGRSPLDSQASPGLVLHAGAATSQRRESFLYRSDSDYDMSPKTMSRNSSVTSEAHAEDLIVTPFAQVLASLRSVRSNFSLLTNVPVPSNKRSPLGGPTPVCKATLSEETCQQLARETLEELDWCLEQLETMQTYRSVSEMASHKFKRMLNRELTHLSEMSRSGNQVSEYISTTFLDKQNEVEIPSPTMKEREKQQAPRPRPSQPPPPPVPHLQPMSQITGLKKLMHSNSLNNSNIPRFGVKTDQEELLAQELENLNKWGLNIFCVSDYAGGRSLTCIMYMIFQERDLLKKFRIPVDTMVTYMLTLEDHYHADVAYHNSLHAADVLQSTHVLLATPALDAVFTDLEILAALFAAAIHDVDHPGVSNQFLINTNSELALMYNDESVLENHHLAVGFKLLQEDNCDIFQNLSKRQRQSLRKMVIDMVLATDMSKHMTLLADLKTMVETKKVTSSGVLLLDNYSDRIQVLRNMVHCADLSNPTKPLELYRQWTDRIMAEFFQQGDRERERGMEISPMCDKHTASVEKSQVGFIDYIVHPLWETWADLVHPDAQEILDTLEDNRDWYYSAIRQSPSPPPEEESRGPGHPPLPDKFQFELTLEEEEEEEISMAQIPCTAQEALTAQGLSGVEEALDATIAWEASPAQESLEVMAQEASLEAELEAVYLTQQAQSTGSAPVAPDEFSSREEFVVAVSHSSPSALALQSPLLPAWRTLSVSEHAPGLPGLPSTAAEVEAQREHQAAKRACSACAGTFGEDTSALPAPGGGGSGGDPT
Outline: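 Inhibition of the purified enzyme's catalytic activity (cAMP hydrolysis) was measured, and IC50 was derived.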

SMILES	IC50	Ki
O=C(c1ccccc1)c1cc(-c2cccc(I)c2)c2ncccc2c1	15 nM	
[N-]=[N+]=Nc1cc(-c2cccc(I)c2)c2ncccc2c1	28 nM	
COc1ccc(C2CC(=O)N(Cc3cc(I)cc(C4(C(F)(F)F)N=N4)c3)C2)cc1OC1CCCC1 (centres undefined)	35 nM	
[N-]=[N+]=Nc1ccc(I)c(-c2cc(Cc3ccncc3)cc3cccnc23)c1	3.3 nM	
O=[N+]([O-])c1cccc(-c2cc(Cc3ccncc3)cc3cccnc23)c1	0.07 nM	
[N-]=[N+]=Nc1cccc(-c2cc(I)cc3cccnc23)c1	2.7 nM	
O=c1c2c(ncn2Cc2ccccc2)c2cccnc2n1-c1ccccc1	0.6 nM	
[N-]=[N+]=Nc1cccc(-c2cc(Cc3ccncc3)cc3cccnc23)c1	0.2 nM	
O=c1c2c(ncn2Cc2cc(I)cc(C3(C(F)(F)F)N=N3)c2)c2cccnc2n1-c1ccccc1	250 nM	
[N-]=[N+]=Nc1cccc(-c2cc(Cn3cnc(I)c3)cc3cccnc23)c1	0.4 nM	
c1ccc(-c2cc(Cn3ccnc3)cc3cccnc23)cc1	9 nM	
COc1ccc([C@H](Cc2ccncc2)c2ccccc2)cc1OC1CCCC1 [CDP840]		4 nM
